Source: the M2OR odorant receptor database
Substitutions are numbered along the chain they refer to.

Tests used:
Conditions in all cases: stereoisomer not certain
O51F1 [1] = tested on: T1, O51F1
T1 sequence (whole entry): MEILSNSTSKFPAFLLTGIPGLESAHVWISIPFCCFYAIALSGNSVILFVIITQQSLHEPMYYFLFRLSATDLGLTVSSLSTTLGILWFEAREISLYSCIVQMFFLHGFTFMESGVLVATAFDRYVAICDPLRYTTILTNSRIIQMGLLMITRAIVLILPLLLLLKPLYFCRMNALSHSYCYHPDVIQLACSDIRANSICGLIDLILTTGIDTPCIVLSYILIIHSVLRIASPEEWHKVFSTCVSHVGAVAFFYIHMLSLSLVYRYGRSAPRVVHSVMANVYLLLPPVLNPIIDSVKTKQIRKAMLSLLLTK
Method in brief: (§1)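 Each entry records the cell line, G-protein, co-transfected protein and tags used. Methods varied with the source, often transient luciferase assays in mammalian cell lines. A receptor–molecule pair is called responsive (active) if the original authors judged its signal statistically different from baseline and non-responsive (inactive) otherwise.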

O51F1 [2] = tested on: T2, O51F1; remark: listed apart in the source
T2 sequence (whole entry): T1 sequence (whole entry) with A13T
Method in brief: as §1

O4F15 S149F = tested on: T3, O4F15 S149F
T3 sequence (whole entry): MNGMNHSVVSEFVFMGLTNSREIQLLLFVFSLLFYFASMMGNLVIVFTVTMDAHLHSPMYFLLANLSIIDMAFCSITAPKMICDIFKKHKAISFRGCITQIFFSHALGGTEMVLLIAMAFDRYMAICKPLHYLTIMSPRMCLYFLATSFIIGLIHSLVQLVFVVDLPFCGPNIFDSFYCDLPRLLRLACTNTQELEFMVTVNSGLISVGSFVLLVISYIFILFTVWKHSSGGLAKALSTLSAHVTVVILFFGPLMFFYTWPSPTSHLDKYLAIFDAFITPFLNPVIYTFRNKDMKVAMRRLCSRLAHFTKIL
Method in brief: as §1

O4F17 [3] = tested on: T4, O4F17
T4 sequence (whole entry): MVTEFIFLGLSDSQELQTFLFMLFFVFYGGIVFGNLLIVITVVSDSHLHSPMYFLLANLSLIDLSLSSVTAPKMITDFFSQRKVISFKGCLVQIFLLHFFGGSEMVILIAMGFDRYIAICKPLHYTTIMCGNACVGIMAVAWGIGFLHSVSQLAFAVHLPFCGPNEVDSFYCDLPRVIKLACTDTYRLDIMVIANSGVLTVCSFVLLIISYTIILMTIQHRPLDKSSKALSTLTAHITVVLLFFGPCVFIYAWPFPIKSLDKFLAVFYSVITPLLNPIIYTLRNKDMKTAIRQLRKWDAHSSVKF
Method in brief: as §1

O4F17 [4] = tested on: T5, O4F17; remark: listed apart in the source
T5 sequence (whole entry): T4 sequence (whole entry) with E15G, Q293R
Method in brief: as §1

O4F21 F44L = tested on: T6, O4F21 F44L
T6 sequence (whole entry): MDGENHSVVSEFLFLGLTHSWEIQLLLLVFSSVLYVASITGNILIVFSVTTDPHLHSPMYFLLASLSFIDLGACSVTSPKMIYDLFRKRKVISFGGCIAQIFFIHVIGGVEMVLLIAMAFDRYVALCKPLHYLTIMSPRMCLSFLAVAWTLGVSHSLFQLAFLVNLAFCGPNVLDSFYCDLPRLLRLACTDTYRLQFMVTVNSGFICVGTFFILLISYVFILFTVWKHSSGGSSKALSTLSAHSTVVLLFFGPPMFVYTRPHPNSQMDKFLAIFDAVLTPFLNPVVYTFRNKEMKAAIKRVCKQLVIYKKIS
Method in brief: as §1

O51A7 E8D = tested on: T7, O51A7 E8D
T7 sequence (whole entry): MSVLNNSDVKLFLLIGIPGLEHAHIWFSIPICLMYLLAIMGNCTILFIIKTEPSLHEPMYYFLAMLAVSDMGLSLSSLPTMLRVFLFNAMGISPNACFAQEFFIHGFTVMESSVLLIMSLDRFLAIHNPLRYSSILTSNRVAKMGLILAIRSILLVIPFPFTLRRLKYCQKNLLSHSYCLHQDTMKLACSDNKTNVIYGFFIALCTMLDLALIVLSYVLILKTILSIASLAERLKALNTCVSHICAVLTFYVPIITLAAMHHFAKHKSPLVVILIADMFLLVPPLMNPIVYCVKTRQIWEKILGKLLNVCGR
Method in brief: as §1

O51B2 C120R C209S P283S = tested on: T8, O51B2 C120R C209S P283S
T8 sequence (whole entry): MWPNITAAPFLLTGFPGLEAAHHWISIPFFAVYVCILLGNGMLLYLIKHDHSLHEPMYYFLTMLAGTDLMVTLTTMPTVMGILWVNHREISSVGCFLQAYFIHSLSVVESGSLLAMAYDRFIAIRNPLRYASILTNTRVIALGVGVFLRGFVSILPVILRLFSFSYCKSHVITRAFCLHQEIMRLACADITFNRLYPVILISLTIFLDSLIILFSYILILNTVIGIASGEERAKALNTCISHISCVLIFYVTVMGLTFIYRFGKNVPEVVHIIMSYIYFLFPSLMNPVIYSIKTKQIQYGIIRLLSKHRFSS
Method in brief: as §1

O51B4 M147T = tested on: T9, O51B4 M147T
T9 sequence (whole entry): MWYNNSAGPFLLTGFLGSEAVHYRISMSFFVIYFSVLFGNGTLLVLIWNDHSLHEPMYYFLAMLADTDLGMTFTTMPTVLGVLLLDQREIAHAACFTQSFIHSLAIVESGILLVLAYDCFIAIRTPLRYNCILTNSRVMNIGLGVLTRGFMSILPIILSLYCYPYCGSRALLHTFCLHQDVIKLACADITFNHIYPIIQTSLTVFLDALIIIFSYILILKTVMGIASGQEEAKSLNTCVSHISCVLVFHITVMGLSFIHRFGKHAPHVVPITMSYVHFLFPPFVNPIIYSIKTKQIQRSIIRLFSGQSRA
Method in brief: as §1

O51B4 = tested on: T10, O51B4
T10 sequence (whole entry): T9 sequence (whole entry) with V36I
Method in brief: as §1

O51B5 G5S I102T P160L = tested on: T11, O51B5 G5S I102T P160L
T11 sequence (whole entry): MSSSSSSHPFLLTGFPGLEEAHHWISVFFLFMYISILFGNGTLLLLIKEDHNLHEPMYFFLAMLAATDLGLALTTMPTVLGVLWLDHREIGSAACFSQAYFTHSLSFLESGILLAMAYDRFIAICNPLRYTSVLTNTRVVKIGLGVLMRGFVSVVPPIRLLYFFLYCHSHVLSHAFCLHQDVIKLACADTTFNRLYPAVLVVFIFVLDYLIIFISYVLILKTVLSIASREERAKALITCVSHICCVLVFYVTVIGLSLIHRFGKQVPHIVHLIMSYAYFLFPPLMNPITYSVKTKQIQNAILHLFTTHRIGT
Method in brief: as §1

O51D1 I89V = tested on: T12, O51D1 I89V
T12 sequence (whole entry): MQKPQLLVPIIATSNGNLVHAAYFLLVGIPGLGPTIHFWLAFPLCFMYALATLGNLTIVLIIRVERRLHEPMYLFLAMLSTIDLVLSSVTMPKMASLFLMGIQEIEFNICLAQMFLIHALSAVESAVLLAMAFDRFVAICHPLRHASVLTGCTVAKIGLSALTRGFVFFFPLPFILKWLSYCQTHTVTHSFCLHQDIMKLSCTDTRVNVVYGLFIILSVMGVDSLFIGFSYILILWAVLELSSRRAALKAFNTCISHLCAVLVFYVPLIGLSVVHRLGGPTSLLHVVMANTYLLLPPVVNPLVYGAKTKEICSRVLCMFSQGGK
Method in brief: as §1

O51F2 Y341S = tested on: T13, O51F2 Y341S
T13 sequence (whole entry): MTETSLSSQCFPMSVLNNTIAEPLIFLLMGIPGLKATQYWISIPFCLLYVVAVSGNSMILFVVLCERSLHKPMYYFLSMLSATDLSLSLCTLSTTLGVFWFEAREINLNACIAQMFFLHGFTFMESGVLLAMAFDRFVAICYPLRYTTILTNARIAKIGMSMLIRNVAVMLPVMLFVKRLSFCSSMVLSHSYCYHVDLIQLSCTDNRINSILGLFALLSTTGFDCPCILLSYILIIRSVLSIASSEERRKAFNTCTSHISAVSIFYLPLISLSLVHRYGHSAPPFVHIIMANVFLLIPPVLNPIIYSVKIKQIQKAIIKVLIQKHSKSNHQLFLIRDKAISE
Method in brief: as §1

O51G1 = tested on: T14, O51G1
T14 sequence (whole entry): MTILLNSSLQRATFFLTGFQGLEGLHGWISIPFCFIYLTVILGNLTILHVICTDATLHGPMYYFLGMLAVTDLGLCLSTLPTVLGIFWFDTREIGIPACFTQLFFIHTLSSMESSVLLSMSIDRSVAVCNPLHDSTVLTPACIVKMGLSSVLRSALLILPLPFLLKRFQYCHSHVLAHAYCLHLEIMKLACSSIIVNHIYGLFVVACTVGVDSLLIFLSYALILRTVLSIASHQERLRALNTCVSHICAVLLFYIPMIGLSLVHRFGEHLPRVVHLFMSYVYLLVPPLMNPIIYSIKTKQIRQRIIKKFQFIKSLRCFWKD
Method in brief: as §1

O51I1 V164L = tested on: T15, O51I1 V164L
T15 sequence (whole entry): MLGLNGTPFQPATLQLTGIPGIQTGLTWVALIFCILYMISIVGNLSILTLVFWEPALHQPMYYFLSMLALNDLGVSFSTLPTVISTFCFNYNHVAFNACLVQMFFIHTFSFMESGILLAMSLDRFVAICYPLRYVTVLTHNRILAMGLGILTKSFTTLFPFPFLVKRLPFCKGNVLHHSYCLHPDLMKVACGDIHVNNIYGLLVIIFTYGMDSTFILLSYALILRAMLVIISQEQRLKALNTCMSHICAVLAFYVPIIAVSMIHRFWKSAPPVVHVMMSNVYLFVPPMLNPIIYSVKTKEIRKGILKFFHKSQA
Method in brief: as §1

O51J1 R75H I202V = tested on: T16, O51J1 R75H I202V
T16 sequence (whole entry): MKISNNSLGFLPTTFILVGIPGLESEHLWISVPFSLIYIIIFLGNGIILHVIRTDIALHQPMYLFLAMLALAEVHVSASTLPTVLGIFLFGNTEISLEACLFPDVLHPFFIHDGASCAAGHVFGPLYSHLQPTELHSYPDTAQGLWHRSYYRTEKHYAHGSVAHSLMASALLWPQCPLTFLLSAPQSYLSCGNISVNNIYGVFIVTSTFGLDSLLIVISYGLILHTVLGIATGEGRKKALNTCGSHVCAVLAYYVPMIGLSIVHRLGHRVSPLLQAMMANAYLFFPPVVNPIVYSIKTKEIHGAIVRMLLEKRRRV
Method in brief: as §1

O51L1 = tested on: T17, O51L1
T17 sequence (whole entry): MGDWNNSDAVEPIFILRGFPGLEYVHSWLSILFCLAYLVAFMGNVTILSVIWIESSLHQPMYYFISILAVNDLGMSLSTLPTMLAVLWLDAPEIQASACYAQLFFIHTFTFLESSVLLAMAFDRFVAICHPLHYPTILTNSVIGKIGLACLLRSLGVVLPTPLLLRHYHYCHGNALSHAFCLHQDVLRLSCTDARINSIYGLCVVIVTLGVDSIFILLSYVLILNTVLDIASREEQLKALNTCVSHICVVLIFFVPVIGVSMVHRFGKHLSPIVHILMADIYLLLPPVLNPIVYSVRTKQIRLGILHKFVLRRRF
Method in brief: as §1

O51T1 = tested on: T18, O51T1
T18 sequence (whole entry): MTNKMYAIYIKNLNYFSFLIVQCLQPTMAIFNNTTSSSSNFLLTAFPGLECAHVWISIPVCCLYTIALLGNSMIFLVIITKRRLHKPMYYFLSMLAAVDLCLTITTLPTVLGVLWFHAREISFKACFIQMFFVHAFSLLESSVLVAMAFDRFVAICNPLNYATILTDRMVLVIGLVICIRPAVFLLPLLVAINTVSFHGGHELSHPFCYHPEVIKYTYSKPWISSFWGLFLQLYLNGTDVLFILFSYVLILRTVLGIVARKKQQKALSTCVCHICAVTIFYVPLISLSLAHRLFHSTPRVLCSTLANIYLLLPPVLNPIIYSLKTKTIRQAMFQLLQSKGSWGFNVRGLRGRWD
Method in brief: as §1

O51V1 L36F N51T G96W = tested on: T19, O51V1 L36F N51T G96W
T19 sequence (whole entry): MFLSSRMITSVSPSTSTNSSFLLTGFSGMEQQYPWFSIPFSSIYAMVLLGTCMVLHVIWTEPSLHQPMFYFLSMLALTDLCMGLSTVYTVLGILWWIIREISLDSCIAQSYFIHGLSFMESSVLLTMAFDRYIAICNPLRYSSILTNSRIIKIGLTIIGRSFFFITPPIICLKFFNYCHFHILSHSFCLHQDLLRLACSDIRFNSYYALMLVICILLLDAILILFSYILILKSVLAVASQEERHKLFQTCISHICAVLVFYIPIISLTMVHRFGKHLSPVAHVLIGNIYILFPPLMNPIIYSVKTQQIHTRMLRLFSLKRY
Method in brief: as §1

O51J1 = tested on: O51J1
Method in brief: as §1

Measured: odorant receptor agonist call

Chain of O51J1 (as listed by the source): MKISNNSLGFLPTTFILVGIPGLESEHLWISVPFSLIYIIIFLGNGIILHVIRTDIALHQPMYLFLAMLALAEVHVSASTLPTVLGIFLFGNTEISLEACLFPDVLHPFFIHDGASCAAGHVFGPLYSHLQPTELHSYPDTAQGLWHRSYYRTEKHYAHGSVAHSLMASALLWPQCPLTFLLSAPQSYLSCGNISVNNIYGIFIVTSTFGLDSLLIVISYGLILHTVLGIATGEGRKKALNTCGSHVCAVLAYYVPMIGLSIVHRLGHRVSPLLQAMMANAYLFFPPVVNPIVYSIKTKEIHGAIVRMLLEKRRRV

C=C(C)C1CCC(C)C(=O)C1 (configuration not stated)
inactive: O51F1 [1] | O51F1 [2]

CC1=C(O)C(=O)C(C)O1 (configuration not stated)
not listed: O51J1
inactive: all other assays above

Cc1cnc(C)c(C)n1
not listed: O51J1
inactive: all other assays above

CCCC(S)CCOC(C)=O (configuration not stated)
not listed: O51J1
inactive: all other assays above

CCC1OC(C)=C(O)C1=O (configuration not stated)
not listed: O51J1
inactive: all other assays above

CCCCCCC=CCCC=O
not listed: O51F1 [2] | O4F15 S149F | O51T1 | O51J1
inactive: all other assays above

CC1=C(O)C(=O)OC1C (configuration not stated)
not listed: O51J1
inactive: all other assays above

CCC1OC(=O)C(O)=C1C (configuration not stated)
not listed: O51J1
inactive: all other assays above

CCCC(C)=CC(=O)O
inactive: O51J1

CC1=NC(C)C(C)S1 (configuration not stated)
not listed: O51J1
inactive: all other assays above
